In ChEMBL document CHEMBL2413007, “Synthesis of polysubstituted benzofuran derivatives as novel inhibitors of parasitic growth” (Bioorg Med Chem, 2013):

Experiments:
Plasmodium falciparum = test: Antiplasmodial activity against erythrocytic stages of chloroquine-resistant Plasmodium falciparum FcB1/Columbia incubated for 24 hrs followed by [3H]-hypoxanthine addition measured after 24 hrs by liquid scintillation spectrometry; type: functional, organism-based
Procedure, shortened: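 Asynchronous FcB1/Colombia cultured on human erythrocytes in RPMI 1640 + 8% heat-inactivated human serum, 37 °C, 3% CO₂/6% O₂/91% N₂. DMSO stocks 10 mM, two-fold serial dilutions; 1% parasitaemia, 1% final haematocrit. 24 h drug exposure, then 0.5 µCi [³H]-hypoxanthine per well, 24 h more; freeze-thaw, filter harvest, scintillation counting versus untreated same-plate control. IC50 from concentration–response curve; mean ± SD of several independent experiments; chloroquine control.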

[1] = tested on: Trypanosoma brucei gambiense; test: Antitrypanosomal activity against Trypanosoma brucei gambiense Feo bloodstream form after 72 hrs by fluorescence assay; type: functional, organism-based
Procedure, shortened: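 Bloodstream forms of strain Feo grown in HMI9 with 10% FCS, 37 °C, 5% CO₂. Log-phase cells harvested by centrifugation (3000g) and used at once, seeded at 3 × 10⁴ cells/ml. Inhibitor concentration series, final DMSO ≤1%. Resazurin added after 72 h (final 45 µM), fluorescence (ex 530/em 590 nm) read 4 h later. Inhibition relative to untreated parasites; triplicates, experiment repeated twice.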

Row | SMILES | IC50 (Plasmodium falciparum) | IC50 [1]
1 | COc1ccc(-c2oc3ccccc3c2C(=O)c2ccccc2)cc1 | > 50 µM | 21.2 µM
2 | COc1ccc(-c2oc3ccccc3c2C(=O)c2ccc([N+](=O)[O-])cc2)cc1 | > 50 µM | > 50 µM
3 | COc1ccc(-c2oc3ccccc3c2C(=O)c2c(O)cc(OC)cc2OC)cc1 | > 25 µM | 6.7 µM
4 | O=C(c1ccccc1)c1c(C2CC2)oc2ccccc12 | > 50 µM | 20.9 µM
5 | O=C(c1ccccc1)c1c(-c2ccccc2)oc2ccccc12 | > 50 µM | 15.5 µM
6 | O=C(c1ccc([N+](=O)[O-])cc1)c1c(-c2ccccc2)oc2ccccc12 | > 50 µM | > 50 µM
7 | COc1ccc(-c2oc3cccc(O)c3c2C(=O)c2ccccc2)cc1 | > 25 µM | 6.5 µM
8 | COc1ccc(C(=O)c2c(-c3ccc(OC)cc3)oc3cccc(O)c23)cc1 | > 25 µM | 7.7 µM
9 | COc1ccc(-c2oc3cccc(O)c3c2C(=O)c2cccc3ccccc23)cc1 | > 50 µM | 4.2 µM
10 | CCOc1ccc2ccccc2c1C(=O)c1c(-c2ccc(OC)cc2)oc2cccc(O)c12 | > 25 µM | 1.5 µM
11 | COc1ccc(C(=O)c2c(C3CC3)oc3cccc(O)c23)cc1 | > 50 µM | 3.7 µM
12 | O=C(c1cccc2ccccc12)c1c(C2CC2)oc2cccc(O)c12 | > 50 µM | 4.6 µM
13 | CCOc1ccc2ccccc2c1C(=O)c1c(C2CC2)oc2cccc(O)c12 | > 25 µM | 2 µM
14 | COc1ccc(-c2oc3cccc(OC)c3c2C(=O)c2ccccc2)cc1 | > 50 µM | 11.8 µM
15 | COc1ccc(C(=O)c2c(-c3ccc(OC)cc3)oc3cccc(OC)c23)cc1 | > 25 µM | 8.3 µM
16 | COc1ccc(-c2oc3cccc(OC)c3c2C(=O)c2cccc3ccccc23)cc1 | > 50 µM | 12.4 µM
17 | COc1ccc(-c2oc3cccc(OC)c3c2C(=O)c2ccc(Cl)cc2)cc1 | > 50 µM | 5.5 µM
18 | COc1ccc(-c2oc3cccc(OC)c3c2C(=O)c2ccc(OC(=O)C(C)(C)C)c(OC)c2)cc1 | > 50 µM | 8.4 µM
19 | COc1ccc(-c2oc3cccc(OC)c3c2C(=O)c2c(OC)cc(OC)cc2OC)cc1 | > 50 µM | > 50 µM
20 | COc1ccc(-c2cc3c(OC(=O)c4ccccc4)cccc3o2)cc1 | > 25 µM | 3.2 µM

Row | SMILES | IC50 (Plasmodium falciparum) | IC50 [1]
21 | COc1ccc(C(=O)Oc2cccc3oc(-c4ccc(OC)cc4)cc23)cc1 | 11.2 µM | 1.8 µM
22 | COc1ccc(-c2cc3c(OC(=O)c4c(O)cc(OC)cc4OC)cccc3o2)cc1 | 7.9 µM | > 50 µM
23 | COc1ccc(-c2cc3c(OC(=O)c4cccc5ccccc45)cccc3o2)cc1 | > 50 µM | 14.9 µM
24 | CCOc1ccc2ccccc2c1C(=O)Oc1cccc2oc(-c3ccc(OC)cc3)cc12 | > 50 µM | 7.7 µM
25 | COc1ccc(-c2cc3c(OC(=O)c4ccc(Cl)cc4)cccc3o2)cc1 | > 25 µM | 1.5 µM
26 | COc1ccc(-c2cc3c(OC(=O)c4ccc([N+](=O)[O-])cc4)cccc3o2)cc1 | > 50 µM | 1.7 µM
27 | O=C(Oc1cccc2oc(C3CC3)cc12)c1ccccc1 | > 50 µM | 14.7 µM
28 | COc1ccc(C(=O)Oc2cccc3oc(C4CC4)cc23)cc1 | > 50 µM | 2.7 µM
29 | O=C(Oc1cccc2oc(C3CC3)cc12)c1cccc2ccccc12 | > 50 µM | 12.6 µM
30 | CCOc1ccc2ccccc2c1C(=O)Oc1cccc2oc(C3CC3)cc12 | > 25 µM | 6.4 µM
31 | O=C(Oc1cccc2oc(C3CC3)cc12)c1ccc(Cl)cc1 | > 50 µM | 7.1 µM
32 | O=C(Oc1cccc2oc(C3CC3)cc12)c1ccc([N+](=O)[O-])cc1 | > 50 µM | 12.2 µM
33 | O=C(Oc1cccc2oc(-c3ccccc3)cc12)c1ccccc1 | > 25 µM | 14 µM
34 | COc1ccc(C(=O)Oc2cccc3oc(-c4ccccc4)cc23)cc1 | > 25 µM | 1.7 µM
35 | O=C(Oc1cccc2oc(-c3ccccc3)cc12)c1cccc2ccccc12 | > 25 µM | 21.3 µM
36 | CCOc1ccc2ccccc2c1C(=O)Oc1cccc2oc(-c3ccccc3)cc12 | > 50 µM | 6.7 µM
37 | O=C(Oc1cccc2oc(-c3ccccc3)cc12)c1ccc(Cl)cc1 | > 25 µM | 1.6 µM
38 | O=C(Oc1cccc2oc(-c3ccccc3)cc12)c1ccc([N+](=O)[O-])cc1 | > 25 µM | 1.8 µM
39 | Cc1cc(C)cc(-c2cc3c(OC(=O)c4ccccc4)cccc3o2)c1 | 6 µM | 2 µM
40 | N=C(N)c1ccc(OCCCCCOc2ccc(C(=N)N)cc2)cc1 [PENTAMIDINE] | – | 0.011 µM
